Assay results published in ChEMBL document CHEMBL5724801, “EUbOPEN Chemogenomics Library - Multiplex” (2024).
Several values for one entry are separate records, joined by “and”; a condition that tells them apart may be missing. Equal entries are not always repeated.

Tested on: HEK-293T
Experiment: Multiplex assay against HEK293T
Format: toxicity, cell-based
Conditions: human
Method in brief: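 Per cents of healthy-nucleus cells form the tubulin, mitochondrial-mass and membrane-permeability phenotype values. Live cells were stained at seeding with Hoechst33342, BioTracker Green Microtubule Cytoskeleton Dye, MitoTracker Red and Annexin V Alexa Fluor 680. After compound addition they were imaged on a CQ1 microscope at 37°C and 5% CO2, and CellPathfinder machine-learning gating split them into Hoechst high-intensity objects or normal cells, normal cells into healthy, pyknosed or fragmented nuclei, and pyknosed cells into mitotic or apoptotic.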

[1] = 12 h, 1 µM, compound concentration 1 uM
[2] = 12 h, 10 µM, compound concentration 10 uM
[3] = 24 h, 1 µM, compound concentration 1 uM
[4] = 24 h, 10 µM, compound concentration 10 uM
[5] = 48 h, 1 µM, compound concentration 1 uM
[6] = 48 h, 10 µM, compound concentration 10 uM

**Q.** For Cc1[nH]nc2ccc(-c3cncc(OCC(N)Cc4c[nH]c5ccccc45)c3)cc12 (stereo not drawn), which “Population Apoptotic (%)” value [1] is on record?
**A.** The value was 14.46% and 12.06%.

**Q.** What about the “Population Fragmented Nuclei (%)” value [1] of the same compound?
**A.** The value was 1.15% and 2.53%.

**Q.** And the “Population Hoechst High Intensity Objects (%)” value [1]?
**A.** The value was 0.86% and 0%.

**Q.** And the “Population Membrane Permeable-Phenotype (%)” value [1]?
**A.** The value was 1.98% and 0%.

**Q.** And the “Population Mitotic Cells (%)” value [1]?
**A.** Its value is 85.54% and 87.94%.

**Q.** And the “Population Normal (%)” value [1]?
**A.** The value was 99.14% and 100%.

**Q.** What about the “Population Pyknosed Nuclei (%)” value [1] of the same compound?
**A.** The value was 69.74% and 89.24%.

**Q.** What about the “Total Cell Count” value [1] of the same compound?
**A.** The value was 350 and 158.

**Q.** And the “Population Apoptotic (%)” value [2]?
**A.** Its value is 26.81% and 37.12%.

**Q.** What about the “Population Fragmented Nuclei (%)” value [2] of the same compound?
**A.** The value was 0.85% and 0%.

**Q.** What about the “Population Healthy Nuclei (%)” value [2] of the same compound?
**A.** Its value is 5.1% and 3.65%.

**Q.** What about the “Population Hoechst High Intensity Objects (%)” value [2] of the same compound?
**A.** Its value is 0.28% and 0%.

**Q.** And the “Population Membrane Permeable-Phenotype (%)” value [2]?
**A.** Its value is 0%.

**Q.** And the “Population Mitochondria Different-Phenotype (%)” value [2]?
**A.** The value was 16.67% and 0%.

**Q.** And the “Population Mitotic Cells (%)” value [2]?
**A.** The value was 73.19% and 62.88%.

**Q.** And the “Population Normal (%)” value [2]?
**A.** Its value is 99.72% and 100%.

**Q.** What about the “Population Pyknosed Nuclei (%)” value [2] of the same compound?
**A.** Its value is 94.05% and 96.35%.

**Q.** What about the “Total Cell Count” value [2] of the same compound?
**A.** Its value is 354 and 137.

**Q.** And the “Population Apoptotic (%)” value [3]?
**A.** Its value is 39.92% and 29.58%.

**Q.** What about the “Population Fragmented Nuclei (%)” value [3] of the same compound?
**A.** Its value is 0.63% and 1.97%.

**Q.** And the “Population Hoechst High Intensity Objects (%)” value [3]?
**A.** The value was 0.62% and 0%.

**Q.** And the “Population Membrane Permeable-Phenotype (%)” value [3]?
**A.** Its value is 1.59% and 0%.

**Q.** What about the “Population Mitochondria Different-Phenotype (%)” value [3] of the same compound?
**A.** Its value is 34.92% and 28.57%.

**Q.** And the “Population Mitotic Cells (%)” value [3]?
**A.** Its value is 60.08% and 70.42%.

**Q.** And the “Population Normal (%)” value [3]?
**A.** The value was 99.38% and 100%.

**Q.** And the “Population Pyknosed Nuclei (%)” value [3]?
**A.** The value was 79.56% and 93.42%.

**Q.** What about the “Total Cell Count” value [3] of the same compound?
**A.** The value was 320 and 152.

**Q.** What about the “Population Apoptotic (%)” value [4] of the same compound?
**A.** The value was 80.3% and 96.64%.

**Q.** What about the “Population Fragmented Nuclei (%)” value [4] of the same compound?
**A.** Its value is 0.86% and 2.34%.

**Q.** What about the “Population Healthy Nuclei (%)” value [4] of the same compound?
**A.** The value was 3.15% and 4.69%.

**Q.** And the “Population Hoechst High Intensity Objects (%)” value [4]?
**A.** Its value is 0.85% and 0%.

**Q.** What about the “Population Membrane Permeable-Phenotype (%)” value [4] of the same compound?
**A.** The value was 0% and 16.67%.

**Q.** What about the “Population Mitochondria Different-Phenotype (%)” value [4] of the same compound?
**A.** The value was 72.73% and 33.33%.

**Q.** And the “Population Normal (%)” value [4]?
**A.** The value was 99.15% and 100%.

**Q.** What about the “Population Pyknosed Nuclei (%)” value [4] of the same compound?
**A.** Its value is 95.99% and 92.97%.

**Q.** What about the “Population Tubulin-Different-Phenotype (%)” value [4] of the same compound?
**A.** The value was 72.73% and 33.33%.

**Q.** What about the “Total Cell Count” value [4] of the same compound?
**A.** The value was 352 and 128.

**Q.** What about the “Population Apoptotic (%)” value [5] of the same compound?
**A.** Its value is 57.46% and 49.23%.

**Q.** What about the “Population Fragmented Nuclei (%)” value [5] of the same compound?
**A.** Its value is 2.33% and 1.39%.

**Q.** What about the “Population Healthy Nuclei (%)” value [5] of the same compound?
**A.** Its value is 21.93% and 8.33%.

**Q.** And the “Population Hoechst High Intensity Objects (%)” value [5]?
**A.** Its value is 0.33% and 0.69%.

**Q.** And the “Population Membrane Permeable-Phenotype (%)” value [5]?
**A.** The value was 0%.

**Q.** And the “Population Mitochondria Different-Phenotype (%)” value [5]?
**A.** The value was 86.36% and 58.33%.

**Q.** And the “Population Mitotic Cells (%)” value [5]?
**A.** The value was 42.54% and 50.77%.

**Q.** What about the “Population Normal (%)” value [5] of the same compound?
**A.** Its value is 99.67% and 99.31%.

**Q.** And the “Population Pyknosed Nuclei (%)” value [5]?
**A.** Its value is 75.75% and 90.28%.

**Q.** And the “Total Cell Count” value [5]?
**A.** Its value is 302 and 145.

**Q.** What about the “Population Apoptotic (%)” value [6] of the same compound?
**A.** The value was 80.14% and 100%.

**Q.** What about the “Population Fragmented Nuclei (%)” value [6] of the same compound?
**A.** Its value is 0.68% and 1.68%.

**Q.** And the “Population Healthy Nuclei (%)” value [6]?
**A.** The value was 3.73% and 4.2%.

**Q.** What about the “Population Hoechst High Intensity Objects (%)” value [6] of the same compound?
**A.** The value was 3.91% and 0%.

**Q.** What about the “Population Membrane Permeable-Phenotype (%)” value [6] of the same compound?
**A.** Its value is 9.09% and 0%.

**Q.** What about the “Population Mitochondria Different-Phenotype (%)” value [6] of the same compound?
**A.** The value was 54.55% and 40%.

**Q.** What about the “Population Mitotic Cells (%)” value [6] of the same compound?
**A.** Its value is 19.86% and 0%.

**Q.** And the “Population Normal (%)” value [6]?
**A.** Its value is 96.09% and 100%.

**Q.** And the “Population Pyknosed Nuclei (%)” value [6]?
**A.** Its value is 95.59% and 94.12%.

**Q.** And the “Population Tubulin-Different-Phenotype (%)” value [6]?
**A.** Its value is 45.45% and 40%.

**Q.** And the “Total Cell Count” value [6]?
**A.** The value was 307 and 119.
